{"source": "ChEMBL document CHEMBL1156051", "about": "“Synthesis and evaluation of lysophosphatidylserine analogues as inducers of mast cell degranulation. Potent activities of lysophosphatidylthreonine and its 2-deoxy derivative” (J Med Chem, 2009)", "key": {"[1]": {"test_system": "Mast cell", "assay": "Induction of Wistar rat peritoneal mast cell degradation assessed as concanavalin A-induced histamine release after 15 mins fluorometric assay", "assay_type": "functional, cell-based", "conditions": "0.25 h", "in_short": "(§1)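 Peritoneal mast cells at 5 × 10^4/mL in HEPES-buffered Tyrode stimulated with analogue plus 100 μg/mL concanavalin A for 15 min at 37 C. Supernatant histamine measured fluorometrically and expressed as percent of total cell histamine. Means ± SE of three independent experiments.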"}, "[2]": {"test_system": "Mus musculus", "assay": "Effect on hypothermic effect in iv dosed C57BL/6 mouse assessed as reduction in rectal temperature measured every 5 to 10 mins for 60 mins", "assay_type": "functional, organism-based", "in_short": "(§2)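 Analogue suspended in PBS with 0.1% BSA and given intravenously; rectal temperature read with a rectal probe every 5 or 10 min for 60 min. Means ± SE of three independent experiments.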"}, "[3]": {"test_system": "Rattus norvegicus", "assay": "Effect on hypothermic effect in iv dosed Wistar rat assessed as reduction in rectal temperature measured every 5 to 10 mins for 60 mins", "assay_type": "functional, organism-based", "in_short": "as §2"}, "[4]": {"test_system": "Mast cell", "assay": "Induction of Wistar rat peritoneal mast cell degradation assessed as concanavalin A-induced histamine release at 0.01 to 10 uM after 15 mins fluorometric assay", "assay_type": "functional, cell-based", "in_short": "as §1"}, "[5]": {"test_system": "Mast cell", "assay": "Induction of C57BL/6 mouse peritoneal mast cell degradation assessed as concanavalin A-induced histamine release at 0.01 to 10 uM after 15 mins fluorometric assay", "assay_type": "functional, cell-based", "in_short": "(§3)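 Peritoneal mast cells at 5 × 10^4/mL in HEPES-buffered Tyrode stimulated with analogue plus 10 μg/mL concanavalin A for 15 min at 37 C. Supernatant histamine measured fluorometrically and expressed as percent of total cell histamine. Means ± SE of three independent experiments.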"}, "[6]": {"test_system": "Mus musculus", "assay": "Effect on hypothermic effect in mast cell-deficient WBB6F1 mouse assessed as reduction in rectal temperature at 10 ug, iv measured every 5 to 10 mins for 60 mins", "assay_type": "functional, organism-based", "in_short": "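W/Wv mast cell-deficient mice, with C57BL/6 as comparison, were given 10 μg iv in PBS containing 0.1% BSA. Rectal temperature was monitored every 5 or 10 min for 60 min. Three independent experiments.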"}, "[7]": {"test_system": "Mast cell", "assay": "Induction of C57BL/6 mouse peritoneal mast cell degradation assessed as concanavalin A-induced histamine release after 15 mins fluorometric assay", "assay_type": "functional, cell-based", "conditions": "C57BL/6, Mast cell, 0.25 h", "in_short": "as §3"}, "[8]": {"test_system": "Mus musculus", "assay": "Increase in plasma histamine level in iv dosed C57BL/6 mouse after 2 mins by EIA", "assay_type": "functional, organism-based", "in_short": "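Mice injected i.v. with analogue in PBS with 0.1% BSA; blood taken 2 min after injection and plasma histamine measured by enzyme immunoassay. Means ± SE of three independent experiments.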"}}, "note": "Active and inactive are the calls of the source. The rule behind the calls is not given here."}
{"smiles": "CCCCCCCCCCCCCCCC(=O)OCCCOP(=O)(O)O[C@H](C)[C@@H](N)C(=O)O", "values": [{"measurement": "EC50", "setting": "[1]", "result": "> 10000", "unit": "nM"}, {"measurement": "Activity", "setting": "[2]", "result": "inactive"}, {"measurement": "Activity", "setting": "[3]", "result": "inactive"}]}
{"smiles": "CCCCCCCCCCCCCCCCCC(=O)OC[C@@H](O)COP(=O)(O)O[C@@H]1CN[C@@H](C(=O)O)C1", "values": [{"measurement": "EC50", "setting": "[1]", "result": "> 10000", "unit": "nM"}, {"measurement": "Activity", "setting": "[4]", "result": "inactive"}, {"measurement": "Activity", "setting": "[5]", "result": "inactive"}]}
{"smiles": "CCCCCCCCCCCCCCCCCC(=O)OCCCOP(=O)(O)O[C@H](C)[C@H](N)C(=O)O", "values": [{"measurement": "EC50", "setting": "[1]", "result": 100, "unit": "nM"}, {"measurement": "Activity", "setting": "[6]", "result": "inactive"}, {"measurement": "Activity", "setting": "[4]", "result": "Active"}, {"measurement": "EC50", "setting": "[7]", "result": 7, "unit": "nM"}, {"measurement": "Activity", "setting": "[2]", "result": "Active"}, {"measurement": "Activity", "setting": "[5]", "result": "Active"}, {"measurement": "Activity", "setting": "[8]", "result": "Active"}]}
{"smiles": "CCCCCCCCCCCCCCCC(=O)OC[C@@H](O)COP(=O)(O)O[C@H](C)[C@H](N)C(=O)O", "values": [{"measurement": "EC50", "setting": "[1]", "result": 40, "unit": "nM"}, {"measurement": "EC50", "setting": "[7]", "result": 20, "unit": "nM"}, {"measurement": "Activity", "setting": "[8]", "result": "Active"}]}
{"smiles": "CCCCCCCCCCCCCCCCCC(=O)OC[C@@H](O)COP(=O)(O)O[C@@H](C)[C@H](N)C(=O)O", "values": [{"measurement": "EC50", "setting": "[1]", "result": 2000, "unit": "nM"}, {"measurement": "EC50", "setting": "[7]", "result": 200, "unit": "nM"}, {"measurement": "Activity", "setting": "[2]", "result": "inactive"}, {"measurement": "Activity", "setting": "[3]", "result": "inactive"}]}
{"smiles": "CCCCCCCCCCCCCCCCCC(=O)OCCCCOP(=O)(O)OC[C@H](N)C(=O)O", "values": [{"measurement": "EC50", "setting": "[1]", "result": 5000, "unit": "nM"}, {"measurement": "Activity", "setting": "[4]", "result": "inactive"}, {"measurement": "Activity", "setting": "[5]", "result": "inactive"}]}
{"smiles": "CCCCCCCCCCCCCCCCCC(=O)OC[C@H](COP(=O)(O)OC[C@H](N)C(=O)O)OC", "values": [{"measurement": "EC50", "setting": "[1]", "result": 2000, "unit": "nM"}]}
{"smiles": "CCCCCCCCCCCCCCCCCC(=O)OC[C@@H](O)COP(=O)(O)OC[C@H](NC)C(=O)O", "values": [{"measurement": "EC50", "setting": "[1]", "result": "> 10000", "unit": "nM"}, {"measurement": "Activity", "setting": "[4]", "result": "inactive"}, {"measurement": "Activity", "setting": "[5]", "result": "inactive"}]}
{"smiles": "CCCCCCCCCCCCCCCCCC(=O)O[C@H](C)COP(=O)(O)OC[C@H](N)C(=O)O", "values": [{"measurement": "EC50", "setting": "[1]", "result": "> 10000", "unit": "nM"}]}
{"smiles": "CCCCCCCCCCCCCCCCCC(=O)OCCCCCOP(=O)(O)OC[C@H](N)C(=O)O", "values": [{"measurement": "EC50", "setting": "[1]", "result": "> 10000", "unit": "nM"}, {"measurement": "Activity", "setting": "[4]", "result": "inactive"}, {"measurement": "Activity", "setting": "[5]", "result": "inactive"}]}
{"smiles": "CCCCCCCCCCCCCCCCCC(=O)OCCCOP(=O)(O)OC[C@H](N)C(=O)O", "values": [{"measurement": "EC50", "setting": "[1]", "result": 500, "unit": "nM"}, {"measurement": "EC50", "setting": "[7]", "result": 40, "unit": "nM"}]}
{"smiles": "CCCCCCCCCCCCCCCCCC(=O)NC[C@@H](O)COP(=O)(O)OC[C@H](N)C(=O)O", "values": [{"measurement": "EC50", "setting": "[1]", "result": 5000, "unit": "nM"}, {"measurement": "Activity", "setting": "[4]", "result": "inactive"}, {"measurement": "Activity", "setting": "[5]", "result": "inactive"}]}
